The values that follow come from the RNAGym collection of RNA variant scans (doi:10.1126/science.aae0568).

This sample holds only a part of the variants without activity.

B1: tRNA (parent)
chain: GUUCCGUUGGCGUAAUGGUAACGCGUCUCCCUCCUAAGGAGAAGACUGCGGGUUCGAGUCCCGUACGGAACG

In the series the parent is B1. As to the kind of experiment: yeast fitness relative to wild type (ratio to wild type); higher = fitter; tRNA-Arg(CCU), competitive growth, 37 C, YPD. Summed up:
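Start and end populations of a pooled competition were compared by 100-nucleotide paired-end sequencing of gene amplicons. The Saccharomyces cerevisiae strains carried tRNA-Arg(CCU) gene variants at the native genomic locus, synthesised with a 3% per-site mutation rate at 69 sites, and competed in YPD at 37°C for 24 hours in six parallel replicates. Darwinian fitness relative to wild type was based on the change in genotype frequencies. Genotypes required ≥ 100 starting reads, and estimates < 0.5 were set to 0.5.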
In the case of A21G C30A, the yeast fitness amounted to 1.

As to A21C U59C, the yeast fitness was 0.777.

With A21G C55U, the yeast fitness came to 0.704.

For A21G A45C A69U, the yeast fitness amounted to 0.762.

Take A21G G25A A42C: the yeast fitness was found to be 0.707.

As to A21G G39C C46G, the yeast fitness came to 0.627.

With A21U U32A A70G, the yeast fitness was no more than 0.5.

As to A21U U26C A45G, the yeast fitness is no more than 0.5.

As to A21U A43G C62A, the yeast fitness was no more than 0.5.

As for A21U C30A A70G, the yeast fitness worked out at 0.756.

For the variant A21G C22A C49A G56C, the yeast fitness is no more than 0.5.

As to A21G C22G G25A G63A A69U, the yeast fitness was no more than 0.5.

Turning to A21U C33G A57C, the yeast fitness was no more than 0.5.

With A21U A36C C49A C62U A65U, the yeast fitness is no more than 0.5.

On to A21G G58C U59C G63A, for which the yeast fitness was 0.701.

Turning to A21G G63U, the yeast fitness turned out to be 0.752.

In the case of A21U A70C, the yeast fitness came to 0.701.

As for A21G G58C, the yeast fitness is 1.01.

For the variant A21G C22G G25A G63A, the yeast fitness was no more than 0.5.

As for A21U A57U, the yeast fitness came out at 0.61.

Regarding A21U U26C C60U, the yeast fitness was no more than 0.5.

As for A21U U26G G44A, the yeast fitness stood at 0.511.

As to A21U G25A C62A, the yeast fitness is no more than 0.5.

As for A21G C22G C49U G51A, the yeast fitness was 0.603.

As for A21G G44C, the yeast fitness turned out to be 0.963.

Regarding A21U C22U G51C G52A U59G, the yeast fitness is no more than 0.5.

Regarding A21U C27U G44A, the yeast fitness is no more than 0.5.

Consider A21U C22U G48C A65G, for which the yeast fitness is no more than 0.5.

Regarding A21G U32C C34G, the yeast fitness was no more than 0.5.

With A21U G23C C49U, the yeast fitness was no more than 0.5.

Regarding A21U C30A U32A U35G G67A, the yeast fitness is no more than 0.5.

For A21U A37G G50C G56C, the yeast fitness was no more than 0.5.

Regarding A21U C30U C46U A69U, the yeast fitness was no more than 0.5.

With A21G C33A A65C A70C, the yeast fitness was determined as 0.54.

With A21U C30U A40C U59C C62U G67U, the yeast fitness was determined as 0.554.

With A21U C27G C30G, the yeast fitness was no more than 0.5.

As to A21U C27G C33U C34A, the yeast fitness is no more than 0.5.

On to A21U C22U U26C, for which the yeast fitness was no more than 0.5.

A21U C61U: the yeast fitness was found to be 0.709.

As for A21U C30U A65G C66G, the yeast fitness was 0.638.

With A21U U28C C29G C49G A70U, the yeast fitness was no more than 0.5.

With A21U C30G U32C, the yeast fitness was no more than 0.5.

As for A21U U32G A37G A45G C55A, the yeast fitness was no more than 0.5.

Consider A21G C30A C55A, for which the yeast fitness is no more than 0.5.

For A21U G25A C60U G68U, the yeast fitness was no more than 0.5.

As for A21U A42G G50C U59C, the yeast fitness is no more than 0.5.

For A21U A36U A65G, the yeast fitness was 0.589.

A21G U32A: the yeast fitness is 0.661.

Turning to A21G U32G, the yeast fitness is 0.576.

Consider A21U A57C G58A A70C, for which the yeast fitness is no more than 0.5.

On to A21G A43U, for which the yeast fitness came out at 0.963.

As to A21U U32G G51C C61U, the yeast fitness was determined as 0.541.

A21G U47A G68A: the yeast fitness worked out at 0.685.

Take A21G A40G A42U U59G: the yeast fitness is no more than 0.5.

Consider A21U A43U, for which the yeast fitness turned out to be 0.901.

As for A21G C27U G56C, the yeast fitness is 0.57.

In the case of A21G C29A C46U U59C, the yeast fitness was no more than 0.5.

On to A21U C30U A36G G44A, for which the yeast fitness was no more than 0.5.

Turning to A21U A42U, the yeast fitness was 0.792.

For the variant A21U A42G, the yeast fitness worked out at 0.583.

Take A21G G67U A69C: the yeast fitness is 0.528.

For the variant A21G A42C A43U G56C C66U, the yeast fitness came to 0.598.

With A21U A45U, the yeast fitness turned out to be 0.676.

Consider A21G U59A A69G, for which the yeast fitness is no more than 0.5.

On to A21U C55A, for which the yeast fitness was no more than 0.5.

With A21G C29A A69C, the yeast fitness was no more than 0.5.

For A21G G25C C27G A42C G68C, the yeast fitness is no more than 0.5.

Regarding A21U C30U, the yeast fitness was found to be 0.646.

As to A21U A45G C49A, the yeast fitness is no more than 0.5.

As to A21U C27A G41C G44A C55U C62G, the yeast fitness came to 0.648.

For the variant A21U A42G C55U A70C, the yeast fitness was determined as 0.603.

Consider A21G A40G A42C U53A U54C, for which the yeast fitness was no more than 0.5.

In the case of A21G U32C G51C C61A, the yeast fitness amounted to 0.508.

With A21G G67C, the yeast fitness turned out to be 0.865.

A21G G67A: the yeast fitness came to 0.956.

As for A21U A36G C49A, the yeast fitness was no more than 0.5.

On to A21G A37U C66U, for which the yeast fitness is no more than 0.5.

Regarding A21G A42U G56A C61U, the yeast fitness is no more than 0.5.

As for A21G C29G G58C A70C, the yeast fitness is no more than 0.5.

For A21G G39A U54C A70C, the yeast fitness is no more than 0.5.

On to A21G G39A, for which the yeast fitness turned out to be 0.809.

Turning to A21G C60U, the yeast fitness was found to be 0.713.

In the case of A21G C60A, the yeast fitness was 0.577.

Take A21G A57G C66G: the yeast fitness is 0.599.

Consider A21G U64A, for which the yeast fitness turned out to be 0.877.

As to A21G C46G, the yeast fitness stood at 0.987.

In the case of A21G U53A, the yeast fitness stood at 0.651.

Take A21U C31G: the yeast fitness is 0.842.

With A21G C29G C62U, the yeast fitness was found to be 0.651.

For A21U C24G U54G C55G C62U, the yeast fitness was no more than 0.5.

Turning to A21U G52C A57G C61U, the yeast fitness is no more than 0.5.

Regarding A21G A65G, the yeast fitness came to 1.01.

On to A21U U53C U54G, for which the yeast fitness is no more than 0.5.

In the case of A21G C34G A42U, the yeast fitness is no more than 0.5.

A21U U59A: the yeast fitness was 0.587.

A21G A36G C60U: the yeast fitness stood at 0.531.

Regarding A21G A37C A57C, the yeast fitness was no more than 0.5.

As for A21U C29U, the yeast fitness is 0.588.

For the variant A21U C29G, the yeast fitness came to 0.561.

A21U C27G U28C C30U U53G C61A: the yeast fitness amounted to 0.78.

Turning to A21G G56C C62A, the yeast fitness is no more than 0.5.

For A21U G50A C62G, the yeast fitness is 0.601.

For A21G G25C C61G G68U, the yeast fitness is no more than 0.5.

On to A21G C22A C62U C66A, for which the yeast fitness is no more than 0.5.

Turning to A21G C62G, the yeast fitness came to 1.02.

As for A21U C60U G67U, the yeast fitness was no more than 0.5.

For the variant A21C U26A A40U, the yeast fitness was 0.534.

Regarding A21G C61G C66G, the yeast fitness is no more than 0.5.

As for A21C U26C A57U, the yeast fitness is no more than 0.5.

Turning to C22A A37C A65G, the yeast fitness was 0.691.

For A21U C62G, the yeast fitness stood at 0.586.

For the variant A21U C33G A70U, the yeast fitness is no more than 0.5.

As for A21G G41A, the yeast fitness was found to be 0.995.

As for A21G G50A, the yeast fitness worked out at 1.14.

For the variant A21G G50C, the yeast fitness was 0.76.

Consider A21G C27A A37U G63C, for which the yeast fitness was no more than 0.5.

Regarding A21U C24G C62G C66U, the yeast fitness was no more than 0.5.

As for A21U G63A, the yeast fitness worked out at 0.856.

In the case of A21G C22U A37U A45G C46G C55A, the yeast fitness is no more than 0.5.

As to A21U U26A, the yeast fitness worked out at 0.722.

For A21G C22A A40U, the yeast fitness was no more than 0.5.

On to A21C U26A C31U, for which the yeast fitness was no more than 0.5.

As to A21U C31G A42G U53A G68A, the yeast fitness was no more than 0.5.

Consider A21G U53A A57U A65U, for which the yeast fitness was found to be 0.52.

On to A21G C49G G56C, for which the yeast fitness is no more than 0.5.

Regarding A21U A42C C62G, the yeast fitness is no more than 0.5.

As to A21C U47C A65C, the yeast fitness was no more than 0.5.

A21U C55A A65C: the yeast fitness was no more than 0.5.

Regarding A21G A42G A65C G67A, the yeast fitness was no more than 0.5.

For the variant A21G G48C, the yeast fitness is 1.01.

For A21G G48A, the yeast fitness was 0.92.

Regarding A21G G23A A57C A65C A70C, the yeast fitness was no more than 0.5.

Turning to A21U G23C A36U, the yeast fitness was no more than 0.5.

A21G C34G C55G: the yeast fitness was no more than 0.5.

With A21U A43C C62U A65U, the yeast fitness is no more than 0.5.

As to A21C U59A A65U, the yeast fitness is no more than 0.5.

Consider A21G C49U G63A, for which the yeast fitness was 0.804.

For the variant A21U A40U A45U, the yeast fitness stood at 0.625.

As for A21U U47G G67A A69G, the yeast fitness is no more than 0.5.

As for A21U G41C A43C C49A C62U, the yeast fitness was no more than 0.5.

On to A21G U53A U54A, for which the yeast fitness is no more than 0.5.

For A21U A65G A70C, the yeast fitness was 0.56.

For the variant A21U C24A A45U, the yeast fitness was no more than 0.5.

Consider A21U C30U U32A G68C, for which the yeast fitness was no more than 0.5.

Take A21G A40C G50C: the yeast fitness was no more than 0.5.

In the case of A21G U28A A42C A57G C66A, the yeast fitness amounted to 0.6.

Turning to A21U C55G C60A C61G C66G, the yeast fitness is no more than 0.5.

A21G C22U G63A: the yeast fitness came to 0.572.

Regarding A21U C22A C29G C55A U59C, the yeast fitness amounted to 0.647.

Consider A21U G25A, for which the yeast fitness worked out at 0.757.

As for A21U A45U G51A C55G A65C, the yeast fitness is no more than 0.5.

As for A21U G52C, the yeast fitness was no more than 0.5.

With A21U G56A, the yeast fitness was 0.646.

A21U C30G G48A: the yeast fitness is no more than 0.5.

With A21C U28G A43C G52C G67U, the yeast fitness is no more than 0.5.

Turning to A21U U35C G44A G48C C55G A69U, the yeast fitness is no more than 0.5.

A21G A37C A43U: the yeast fitness was 0.618.

For the variant A21C U28G A43C G52C, the yeast fitness is no more than 0.5.

With A21G A36G G38C C49U, the yeast fitness is no more than 0.5.

Take A21U G50C C66G: the yeast fitness is no more than 0.5.

Regarding A21G C34U A65C, the yeast fitness was no more than 0.5.

Take A21G C31U: the yeast fitness was determined as 0.872.

A21C U28G C33U C34U A43U G50A A69C: the yeast fitness was no more than 0.5.

Regarding A21U G67A, the yeast fitness was determined as 0.818.

Turning to A21U C33G C55U, the yeast fitness was no more than 0.5.

As for A21C U28A G50A, the yeast fitness is no more than 0.5.

For the variant A21G C22U C46U G56C, the yeast fitness is no more than 0.5.
